{"data": "Experimental data gathered from unrelated publications", "matrix": "plasma", "note": "Each line is one published result; the experiments were not run side by side."}
{"SMILES": "COc1cc(-c2cc(C(C)=O)n3ccccc23)c(OC)cc1Cn1ccnc1", "species": "male Sprague-Dawley rat", "route": "oral", "dose": "5 mg/kg", "Tmax": "0.5 h"}
{"SMILES": "CONC(=O)c1cccc2c1cc(C)n2-c1nc2c(c(NCc3ccccc3)n1)CCCN2", "species": "male Sprague-Dawley rat", "route": "oral", "dose": "10 mg/kg", "notes": "single dose", "Tmax": "0.25 h"}
{"SMILES": "CCCCC(=O)Nc1ccc(-c2ccc3ncn(CCC)c(=O)c3c2)cn1", "species": "male rat", "route": "oral", "dose": "10 mg/kg", "Tmax": "0.25 h"}
{"SMILES": "CN(C)C(=O)c1cc2cnc(Nc3ccc(N4CCNCC4)cn3)nc2n1C1CCCC1", "species": "male Sprague-Dawley rat", "route": "intraperitoneal", "dose": "100 mg/kg", "Tmax": "0.5 h"}
{"SMILES": "C1=C/COCc2cc(ccc2OCCN2CCCC2)Nc2nccc(n2)-c2cccc(c2)COC/1", "species": "male Sprague-Dawley rat", "route": "oral", "dose": "36 mg/kg", "Tmax": "8.67 h"}
{"SMILES": "COc1ccc(N(Cc2csc(-c3ccccc3)n2)C(=O)CCCCCC(=O)NO)cc1", "species": "female Sprague-Dawley rat", "route": "intravenous", "dose": "5 mg/kg", "Tmax": "0.08 h"}
{"SMILES": "C=CC(=O)N1CCC[C@@H](n2nc(-c3ccc(Oc4ccccc4)cc3)c3c(N)ncnc32)C1", "species": "male Wistar rat", "route": "oral", "dose": "40 mg/kg", "Tmax": "2 h"}
{"SMILES": "CCCCCCCCCC(=O)N[C@@H](Cc1c[nH]c2ccccc12)C(=O)N[C@H](CC(N)=O)C(=O)N[C@@H](CC(=O)O)C(=O)N[C@@H]1C(=O)NCC(=O)N[C@@H](CCCN)C(=O)N[C@@H](CC(=O)O)C(=O)N[C@H](C)C(=O)N[C@@H](CC(=O)O)C(=O)NCC(=O)N[C@H](CO)C(=O)N[C@@H]([C@H](C)CC(=O)O)C(=O)N[C@@H](CC(=O)c2ccccc2N)C(=O)O[C@@H]1C", "species": "male Wistar rat", "route": "subcutaneous", "dose": "125 mg/kg", "notes": "single dose", "Tmax": "5 h"}
{"SMILES": "C=CC(=O)N1CCC([C@@H]2CCNc3c(C(N)=O)c(-c4ccc(Oc5ccccc5)cc4)nn32)CC1", "species": "Sprague-Dawley rat", "route": "oral", "dose": "16 mg/kg", "Tmax": "1.5 h"}
{"SMILES": "C[C@H]1Oc2cc(cnc2N)-c2c(nn(C)c2C#N)CN(C)C(=O)c2ccc(F)cc21", "species": "male Sprague-Dawley rat", "route": "oral", "dose": "50 mg/kg", "notes": "single dose", "Tmax": "11.4 h"}
{"SMILES": "CCCc1nc2c(C)cc(-c3nc4ccccc4n3C)cc2n1Cc1ccc(-c2ccccc2C(=O)O)cc1", "species": "male Sprague-Dawley rat", "route": "oral", "dose": "8 mg/kg", "notes": "single dose", "Tmax": "3.5 h"}
{"SMILES": "O=C1CCC(N2Cc3cc(C4CCN(Cc5ccccc5)CC4)ccc3C2=O)C(=O)N1 (centres unmarked)", "species": "male Sprague-Dawley rat", "route": "intravenous", "dose": "1 mg/kg", "Tmax": "0.14 h"}
{"SMILES": "CCOc1c([C@H](C)n2nc(C)c3c(N)ncnc32)cc(Cl)c(F)c1[C@@H]1CNC(=O)C1", "species": "male Sprague-Dawley rat", "route": "oral", "dose": "2 mg/kg", "notes": "single dose", "Tmax": "~2.42 h"}
{"SMILES": "C[C@@]12C[C@@]3(O)O[C@@H](O1)[C@]1(COC(=O)c4ccccc4)[C@H]3C[C@@]12O[C@@H]1O[C@H](CO)[C@@H](O)[C@H](O)[C@H]1O", "species": "male Sprague-Dawley rat", "route": "oral", "dose": "80 mg/kg", "Tmax": "0.506 h"}
{"SMILES": "CCN(CC)Cc1ccc2cc(COC(=O)Nc3ccc(C(=O)NO)cc3)ccc2c1", "species": "male Sprague-Dawley rat", "route": "oral", "dose": "10 mg/kg", "Tmax": "~1.72 h"}
{"SMILES": "CC[C@@H]([C@H](C)O)n1ncn(-c2ccc(N3CCN(c4ccc(OC[C@@H]5CO[C@@](Cn6cncn6)(c6ccc(F)cc6F)C5)cc4)CC3)cc2)c1=O", "species": "Sprague-Dawley rat", "route": "oral", "dose": "40 mg/kg", "Tmax": "3.05 h"}
{"SMILES": "C[C@H]1[C@@H](O)O[C@@H]2O[C@@]3(C)CC[C@H]4[C@H](C)CC[C@@H]1[C@@]24OO3", "species": "male Sprague-Dawley rat", "route": "oral", "dose": "10 mg/kg", "Tmax": "0.75 h"}
